The series relates to MS2 coat protein. The experiment in a line: apparent Kd, MS2 coat protein; higher = weaker binding; RNA-MaP array; FMN 200 µM where present. In short, it runs like this:
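Stalled E. coli RNA polymerase transcribed each design on Illumina sequencing-chip clusters. The clusters were titrated with SNAP-549-labelled MS2 coat protein, starting at 0.7 or 1.5 nM and doubling up to 3 µM, first without ligand and then with constant ligand, in 100 mM Tris-HCl pH 7.5, 80 mM KCl, 4 mM MgCl2, BSA, DTT, yeast tRNA and Tween-20. Green signal was normalised to red-channel RNA signal and to the control-cluster median Fmax. The apparent Kd is the median of filtered binding-curve fits made for each cluster.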

Setting [1] is: designed as: OFF switch for flavin mononucleotide, no ligand.
Where [2] appears, read: ligand present: flavin mononucleotide, designed as: OFF switch for flavin mononucleotide.
Where [3] appears, read: designed as: ON switch for flavin mononucleotide, no ligand.
[4] abbreviates: ligand present: flavin mononucleotide, designed as: ON switch for flavin mononucleotide.

With “UCAGGCUUCGAGAAGGACAUGAGGAUCACCCAUGUUAAUUAGAAGCAGCCGUGAGGCUGCAUCAUGUAGGAUAUCGGAGUCUGC”, the “apparent Kd” value runs as follows: under setting [1], 0.00716 µM; under setting [2], 0.0248 µM.
The matching figures for “CUGAAGUCAGGAUAUCGUUAAUUUAGUUGUUUGUAUUAGUUCGAGAAGGGACAUGAGGAUCACCCAUGUAAGUU”: 0.0336 µM and 0.0513 µM.
As for “CGUAGGCCUCUCAACAUGAGGAUCACCCAUGUACGUGAAACGUAGGAUAUCACACAACUAAUGUGUGAGAAGGGCGCGCCGGAG”, the “apparent Kd” value runs as follows: under setting [3], 0.126 µM; under setting [4], 0.124 µM.
“UAUGUUGUUGUGAGGAUAUACUUAGUUUGACCGUAGUAGAAGGCACAUGAGGAUCACCCAUGUAGAUGUUUGGU”: the “apparent Kd” value under setting [1] is 0.0158 µM and the “apparent Kd” value under setting [2] amounted to 0.0295 µM.
For “GUGCACAUUCGAGGAUAUCGGAGAGAGAUCCUUCGAGAAGGCGAUUCAUGCUGUAUUAUUCUGGACAUGAGGAUCACCCAUGUG”, the “apparent Kd” value was determined as 0.23 µM under setting [3] and 0.101 µM under setting [4].
As to “UUCUUUCCUCAUGUACAUGAGGAACAUGAGGAUCACCCAUGUAGAAGGAUUUCCAUUAAAUUAAAAUAGGAUAUACAUAUAUUU”, the “apparent Kd” value was determined as 0.0186 µM under setting [1] and 0.0167 µM under setting [2].
The matching figures for “AUCUCGUCAGGAUAUUGGAUCUGGAUCGAAAGGUCUAGGUCUAAGAAGGGACAUGAGGAUCACCCAUGUCUGGU”: 0.0229 µM and 0.0696 µM.
“GUGUUACAUGAGGAUCACCCAUGUGAGGAUAUCAUGCUUCGUAGUAAACUACGAAGUGUGAGAAGGCACAUGAC”: the “apparent Kd” value by setting is: under setting [1], 0.265 µM; under setting [2], 0.806 µM.
Take “GCAUGCAUAGCGAUAUGAUCGAGAGAUCAUGUCGCUAAAUUUAGAAGGACAUGAGGAUCACCCAUGUAGGAUAUGGGAGCAUGU”: the “apparent Kd” value under setting [3] came out at 0.0921 µM and the “apparent Kd” value under setting [4] came to 0.0154 µM.
As for “CCCAUGUUAGGAUAUAUGGAAGGGCGCACGUGCACCCUAAGGUAGAAGGGACAUGAGGAUCACCCAUGUAAUAA”, the “apparent Kd” value was 0.152 µM under setting [1] and 0.228 µM under setting [2].
Consider “UGGCCAAGAGGAUAUACAUGAGGAUCACCCAUGUCCAUCCUGAUGGAUAGGGCCGAGUGUAGAAGGCUUGGUCC”, for which the “apparent Kd” value under setting [1] was 0.0326 µM and the “apparent Kd” value under setting [2] turned out to be 0.018 µM.
Regarding “GCUGCCGAUGCAGGAUAUCAGCACGUGUAGUGCUGAGAAGGGCACAUGAGGAUCACCCAUGUGAUCAAUUAAUAUCCGUGCAGC”, the “apparent Kd” value was 0.00589 µM under setting [1] and 0.00778 µM under setting [2].
In the case of “UUCGGACUAUCAGGAUAUGGUGUAGCCUAGUAAAGGACAUGAGGAUCACCCAUGUACCAUUGGUACCAGAAGGGAUGAUCCUAC”, the “apparent Kd” value under setting [3] came out at 0.03 µM and the “apparent Kd” value under setting [4] was 0.0249 µM.
On to “UAAUCGUUGCAGAAGGUUAUUUUUUUAACAUUUCUCUUAACAUGAGGAUCACCCAUGUUUUUGAUGAAGGAUAUGCAACGGUAG”, for which the “apparent Kd” value is, setting by setting: under setting [1], 0.00667 µM; under setting [2], 0.00551 µM.
Consider “AAAAAACAUGAGGAUCACCCAUGUCUUCGGACGUGAGGAUAUGUACAGACUUCGGUCUGUACAGAAGGCACGUAAA”, for which the “apparent Kd” value is, setting by setting: under setting [3], 0.051 µM; under setting [4], 0.023 µM.
“AACAGUACAGGAUAUACAUGAGGAUCACCCAUGUGAUCAUCAAGUGCCGUAGCACGAAGUAGAAGGGUACUGGA”: the “apparent Kd” value turned out to be 0.207 µM under setting [1] and 0.057 µM under setting [2].
On to “AUAAAGUGAGGAUAUACAUGAGGAUCACCCAUGUGAAAGUCUAAAAAAAUGACAAAAAGUAGAAGGCACAAAUA”, for which the “apparent Kd” value came out at 0.0238 µM under setting [1] and 0.0243 µM under setting [2].
“UAUUUGUCAGGAUAUGAGUCGUAGAACAAUAGUACUACGUCUCAGAAGGGACAUGAGGAUCACCCAUGUGCCUC”: the “apparent Kd” value under setting [1] is 0.0255 µM and the “apparent Kd” value under setting [2] worked out at 0.217 µM.
In the case of “UGUCGGAGCAGAGGAUAUACAUGAGGAUCACCCAUGUAAAUGGAAGAAGCCUGGAAACAGGCAAUGUAGAAGGCUGCUCCGACA”, the “apparent Kd” value under setting [1] was found to be 0.132 µM and the “apparent Kd” value under setting [2] amounted to 0.97 µM.
For “UUUAUUUUUACAGGAUAUCAUCUAUAUAACUCAUGCAAAUGUUUACAUGAGGAUCACCCAUGUUAUGAGAAGGGUAUUGAAACA”, the “apparent Kd” value is, setting by setting: under setting [3], 0.361 µM; under setting [4], 0.216 µM.
For the sequence “UUUUACGAAGGAUAUACAUUUUUUUUAUUAUUUUCAUUAUUACAUGAGGAUCACCCAUGUAGAAGGUCGAUUUU”, the “apparent Kd” value reads like this: under setting [1], 0.0243 µM; under setting [2], 0.0237 µM.
With “UUCGCUAAGGUGUAGCGAGGCUCGCAAGAAGGGUGAUGCACAUGAGGAUCACCCAUGUAAGCCUUACAGGAUAUUGCUUGCCGA”, the “apparent Kd” value reads like this: under setting [3], 0.509 µM; under setting [4], 0.0407 µM.
As for “CCUCGUUGGGAGGAUAUCCUUUUGGUUGGAGGAGGAGAAGGCUCGACAUGAGGAUCACCCAUGUGGGAUUUCCC”, the “apparent Kd” value is, setting by setting: under setting [1], 0.0624 µM; under setting [2], 0.194 µM.
For the sequence “GGAUCGAGUGUGAGGAUAUGCUGGUCCUUGGAUCAGCAGAAGGCACAUGAGGAUCACCCAUGUGGUAACGGUCC”, the “apparent Kd” value was found to be 0.19 µM under setting [1] and 0.537 µM under setting [2].
Take “GUAGCAUACCGAGGAUAUUCUGGGCAUAAAUAAACAUGAGGAUCACCCAUGUGGCGAAAGCCUAGGGAGAAGGCGGAAUGCUAC”: the “apparent Kd” value by setting is: under setting [3], 0.0148 µM; under setting [4], 0.0136 µM.
In the case of “AUCUGCUCGUCAGGAUAUACGUCACUGCGUCAGCAGUGUGGUAAGAUCACAUGAGGAUCACCCAUGUAGAAGGGACGAGCUGAU”, the “apparent Kd” value is, setting by setting: under setting [1], 0.0129 µM; under setting [2], 0.268 µM.
The matching figures for “CGACGAGUGGAGAAGGACUUUGACUAGCACAGGGUAGGAUAUCCACAUGAGGAUCACCCAUGUAGGAUACUUAUUGGGCCGCCU”: 0.00696 µM and 0.0228 µM.
Regarding “UUAACUCAUGUAGGAUAUGCAUGGCGAAGCUACGCAGAAGGACAUGAGGAUCACCCAUGUUCUAGCGUCUGAGUACAGAUGCAA”, the “apparent Kd” value by setting is: under setting [1], 0.0434 µM; under setting [2], 0.29 µM.
As to “CCGCUGUCAGGAUAUCGUGCAUACAACGAAAGUUCUAUGUGCGAGAAGGGACAUGAGGAUCACCCAUGUUUCCG”, the “apparent Kd” value came out at 0.0166 µM under setting [1] and 0.0258 µM under setting [2].
As for “GGGUUGCUACAAGGAUAUGAUGAAAGUGAGACAUCAGAAGGUGUAGUAUCACAUGAGGAUCACCCAUGUAGAACAACCCAAACC”, the “apparent Kd” value runs as follows: under setting [3], 0.369 µM; under setting [4], 0.023 µM.
As to “AAAGACAGAGGAUAUGCACGCCGACCCGGGCGGGAAGUCGGACAUGAGGAUCACCCAUGUAGAAGGCUGAGAAA”, the “apparent Kd” value reads like this: under setting [1], 0.0113 µM; under setting [2], 0.0148 µM.
For the sequence “UUGGAGUUCGUAGGAUAUGUAGGAUAUUCCUACAUGAGGAUCACCCAUGUUGACAUGGAGGAAGGACAGAAGGACGAGCUCCAU”, the “apparent Kd” value worked out at 0.206 µM under setting [3] and 0.225 µM under setting [4].
The matching figures for “UUACGUCCCAUUUACAUGAGGAUCACCCAUGUCGAAAGACAUGAGGAUAUGCUACCUAAUUGGUAGCAGAAGGCAUGGACGUCG”: 0.662 µM and 0.347 µM.
For “AGCAAGCGAGGAUAUGCUCGGGUUGCUUGUCGAGAGGAUACACAUGAGGAUCACCCAUGUAGAAGGUGUAUAAA”, the “apparent Kd” value is, setting by setting: under setting [1], 0.0377 µM; under setting [2], 0.0284 µM.
In the case of “UGUCAGAGCAGAGGAUAUUACAUGAGGAUCACCCAUGUAUGAACCAAUAGCUGGAAACAGCAAUGUAAGAAGGCUGCUCCGACA”, the “apparent Kd” value is 0.0119 µM under setting [1] and 0.13 µM under setting [2].
Take “GAGUAGAUCCGAGGAUAUACAAUCCGGAAACGGUACAUGAGGAUCACCCAUGUAGAAGGCGGAUCUACAGGUACUAAAGUACCU”: the “apparent Kd” value under setting [2] came to 0.00789 µM.
In the case of “GCCCUUCGUGGAAGGGCAAAAGGACAGGAUAUCGCUUAAACAUGAGGAUCACCCAUGUCCGUUAACGAGAAGGGUCGAAUAAAU”, the “apparent Kd” value under setting [3] was determined as 0.0642 µM and the “apparent Kd” value under setting [4] is 0.012 µM.
For “GGUACCAUCACAGGAUAUGCUUUUCUUUGGGAAGCAGAAGGGUGUAACAUGAGGAUCACCCAUGUGGUGCCAGGGCGCGAGCCC”, in that order: 0.205 µM and 0.0154 µM.
For “CAGAAUUGAGGAUAUGAUCAAUUUAACAUGAGGAUCACCCAUGUAUGGGAAUGAUUCUGAUCAGAAGGCGAUUCUU”, the “apparent Kd” value by setting is: under setting [1], 1.29 µM; under setting [2], 0.91 µM.
The matching figures for “UGGGUAAAUGUAGGAUAUUUAUAUUAAUAGUAUGGAGAAGGACAUGAGGAUCACCCAUGUACAGGGAGUUACCCAUUUCCUCUC”: 0.67 µM and 0.662 µM.
With “GUAUUUGAAGUAAGGAUAUGCCUCUGGAAACGGAGGUAGAAGGUACAUGAGGAUCACCCAUGUUUCUCUCUUGG”, the “apparent Kd” value is, setting by setting: under setting [1], 0.0169 µM; under setting [2], 0.0273 µM.
For “GGUGGCGUGAUAACGCUAGAUAUAACAUGAGGAUCACCCAUGUAGGAUAUCCCGCCGAGAGGGCGGGAGAAGGACAAUCAAUGG”, in that order: 0.0452 µM and 0.0473 µM.
For “GCUUUUAAGGGAGGAUAUUGUUACAUGAGGAUCACCCAUGUGGCGGGAUGAUAUCUUAACAGGAACGAGAAGGCCCAAACGCGA”, in that order: 0.0357 µM and 0.0654 µM.
The matching figures for “AUCUAUCAUGUAGGAUAUGCGUGGCGAAGCUAUGCAGAAGGACAUGAGGAUCACCCAUGUCUUUCUGUCUGCGGACGGACAGGA”: 0.0236 µM and 0.0727 µM.
Take “ACAUGCAUAGCGAUAUGAUCGAGAGAUCAUGUCGCUAAAUUUAGAAGGACAUGAGGAUCACCCAUGUAGGAUAUGGGAGCAUGC”: the “apparent Kd” value under setting [3] is 0.0879 µM and the “apparent Kd” value under setting [4] amounted to 0.0171 µM.
As to “UCGUGCCGGGUUACGAUCGACCCACAUGAGGAUCACCCAUGUAGAAGGACCAGCGUCGGCCCUUGGUAGGAUAUACAUGAAAUC”, the “apparent Kd” value turned out to be 0.106 µM under setting [1] and 0.135 µM under setting [2].
For “AAUAUGAGCUGGUUUAAACUCAAAACAUGAGGAUCACCCAUGUAGGAUAUCAGCACGAUAAGUGCUGAGAAGGACAUCCAGCUC”, in that order: 0.0142 µM and 0.0165 µM.
“AUUACAUGAGGAUCACCCAUGUACGGCACGUUUCAAAACAGUGAGGAUAUACGAUAUGUAGGAACGUAGAAGGCACUGGGUGCA”: the “apparent Kd” value by setting is: under setting [3], 0.0827 µM; under setting [4], 0.0359 µM.

Source of the values: the EternaBench riboswitch data.
